How the values were obtained:
[1] = target: Norepinephrine transporter (Rattus norvegicus, UniProt Q9WTR4); test: Selectivity for the norepinephrine transporter using [3H]nisoxetine binding assay
Procedure, shortened: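 Norepinephrine transporter binding used 8 mg frontal cortex from male Sprague–Dawley rats with 0.5 nM [3H]nisoxetine. Incubated 60 min. Nonspecific binding defined with 1 μM desipramine. Ice-cold washes through PEI-soaked GF/B filters.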

[2] = target: Sodium-dependent serotonin transporter (Rattus norvegicus, UniProt P31652); test: Selectivity for the Serotonin transporter using [3H]paroxetine binding assay
Procedure, shortened: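 Serotonin transporter binding used 1.5 mg hindbrain from male Sprague–Dawley rats with 0.2 nM [3H]paroxetine. Buffer was 50 mM Tris, 120 mM NaCl, 0.5 mM KCl, pH 7.4. Incubated 90 min at room temperature. Nonspecific binding defined with 1 μM citalopram. Ice-cold washes through PEI-soaked GF/B filters.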

[3] = target: T1, Sodium-dependent dopamine transporter (Rattus norvegicus, UniProt P23977); test: Inhibitory potency against [3H]DA uptake […]
Procedure, shortened: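 Rat striatal S1 fraction (CO2-anesthetized rats) diluted in Krebs-phosphate buffer (pH 7.4, O2/CO2-equilibrated, with pargyline and ascorbate). Preincubated with drug 10 min at 37 °C, then [3H]DA for 2.0 min. Nonspecific uptake measured at 0 °C. Stopped with chilled buffer and GF/C filtration, then scintillation counting. IC50 from usually five concentrations, each in duplicate.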

[4] = target: T1, Sodium-dependent dopamine transporter; test: Inhibitory potency against dopamine (DA) transporter using [3H]WIN-35428 (WIN-) binding assay.
[5] = target: Monoamine transporters; serotonin & dopamine (Rattus norvegicus) (UniProt P31652+P23977); test: Ratio of IC50 of 5-HT (serotonin transporter) to IC50 of DA (dopamine transporter); format: protein assay
[6] = target: Monoamine transporters; Norepininephrine & dopamine (Rattus norvegicus) (UniProt P23977+Q9WTR4); test: Ratio of IC50 of NE (norepinephrine transporter) to IC50 of DA (dopamine transporter); format: protein assay

Norepinephrine transporter, sequence (Q9WTR4 whole entry): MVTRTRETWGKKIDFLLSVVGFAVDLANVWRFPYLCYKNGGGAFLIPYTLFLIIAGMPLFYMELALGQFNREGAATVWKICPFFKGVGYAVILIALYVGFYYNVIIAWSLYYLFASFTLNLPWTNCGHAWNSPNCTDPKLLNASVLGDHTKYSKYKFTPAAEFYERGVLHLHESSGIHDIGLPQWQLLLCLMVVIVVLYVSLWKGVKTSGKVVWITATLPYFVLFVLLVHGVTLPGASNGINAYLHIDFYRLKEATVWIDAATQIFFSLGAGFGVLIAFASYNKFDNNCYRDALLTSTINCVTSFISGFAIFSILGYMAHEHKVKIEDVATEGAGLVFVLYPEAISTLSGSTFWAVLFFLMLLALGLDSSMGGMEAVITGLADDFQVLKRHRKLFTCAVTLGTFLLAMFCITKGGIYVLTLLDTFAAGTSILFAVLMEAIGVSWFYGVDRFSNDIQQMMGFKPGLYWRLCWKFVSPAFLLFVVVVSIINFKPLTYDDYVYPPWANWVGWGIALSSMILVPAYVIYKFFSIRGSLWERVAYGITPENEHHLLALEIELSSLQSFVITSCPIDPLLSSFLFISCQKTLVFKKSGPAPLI
T1 sequence (P23977 whole entry): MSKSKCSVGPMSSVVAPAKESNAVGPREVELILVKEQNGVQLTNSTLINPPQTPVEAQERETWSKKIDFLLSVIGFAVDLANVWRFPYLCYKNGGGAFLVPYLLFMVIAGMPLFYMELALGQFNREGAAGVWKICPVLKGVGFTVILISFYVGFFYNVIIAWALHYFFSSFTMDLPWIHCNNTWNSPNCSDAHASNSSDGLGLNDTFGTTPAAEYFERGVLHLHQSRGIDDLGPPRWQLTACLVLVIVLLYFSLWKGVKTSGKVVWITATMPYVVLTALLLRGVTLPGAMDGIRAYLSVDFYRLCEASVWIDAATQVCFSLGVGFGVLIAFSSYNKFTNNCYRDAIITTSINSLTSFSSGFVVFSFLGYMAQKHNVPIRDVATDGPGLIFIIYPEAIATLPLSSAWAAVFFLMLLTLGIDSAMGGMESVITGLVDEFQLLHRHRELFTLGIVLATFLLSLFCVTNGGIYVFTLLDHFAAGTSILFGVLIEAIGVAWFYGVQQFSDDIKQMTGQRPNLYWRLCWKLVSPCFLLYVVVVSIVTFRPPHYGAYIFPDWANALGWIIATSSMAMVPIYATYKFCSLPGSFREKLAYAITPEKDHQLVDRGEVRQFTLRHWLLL
Monoamine transporters; serotonin & dopamine (Rattus norvegicus), sequence (P23977 whole entry, looked up): as the sequence (P23977 whole entry) above
Monoamine transporters; serotonin & dopamine (Rattus norvegicus), sequence (P31652 whole entry, looked up): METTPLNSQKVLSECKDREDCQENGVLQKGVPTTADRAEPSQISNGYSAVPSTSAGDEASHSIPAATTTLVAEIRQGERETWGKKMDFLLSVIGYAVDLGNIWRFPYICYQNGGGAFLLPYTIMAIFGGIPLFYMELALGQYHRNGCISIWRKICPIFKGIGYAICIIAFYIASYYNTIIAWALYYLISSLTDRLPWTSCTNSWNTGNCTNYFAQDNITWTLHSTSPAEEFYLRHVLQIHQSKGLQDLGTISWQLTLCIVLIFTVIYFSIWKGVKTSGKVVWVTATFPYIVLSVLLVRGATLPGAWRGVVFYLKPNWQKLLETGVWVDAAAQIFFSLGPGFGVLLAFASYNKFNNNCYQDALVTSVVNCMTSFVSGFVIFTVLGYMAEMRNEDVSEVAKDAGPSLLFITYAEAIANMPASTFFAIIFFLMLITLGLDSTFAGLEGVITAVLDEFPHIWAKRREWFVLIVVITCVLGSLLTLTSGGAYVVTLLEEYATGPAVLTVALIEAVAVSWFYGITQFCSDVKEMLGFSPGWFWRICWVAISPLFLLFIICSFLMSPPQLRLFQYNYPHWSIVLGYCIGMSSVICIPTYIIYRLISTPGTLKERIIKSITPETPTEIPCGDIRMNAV
Sodium-dependent serotonin transporter, sequence (P31652 whole entry): as the sequence (P31652 whole entry, looked up) above

Molecule `CN(C)C1C2CCC(CC2O)C1c1ccccc1` (stereo in doubt; 8) [listing 1 of 2 here] has an IC50 [1] of 7.23 µM, an IC50 [2] of 21.8 µM and an IC50 [3] of 2.81 µM. It also gave an IC50 [4] of 2.04 µM.

`CN(C)C1C2CCC(CC2=O)C1c1ccccc1` (stereo in doubt; 6) [listing 1 of 2 here] was tested, and the IC50 [1] was 4.12 µM, the IC50 [2] was 31.4 µM and the IC50 [3] was 9.14 µM. For the same molecule, the IC50 [4] was 4.01 µM.

For `CN(C)C1C2CCC(CC2O)C1c1ccccc1` (stereo in doubt; 15) [listing 1 of 2 here], the Ratio [5] was > 10 and the Ratio [6] was 3.5.

With `CN(C)C1C2CCC(CC2OC(=O)c2ccccc2)C1c1ccccc1` (stereo in doubt; 11) [listing 1 of 2 here] the Ratio [5] was 0.15 and the Ratio [6] was 0.65.

`CN(C)C1C2CCC(CC2OC(=O)c2ccccc2)C1c1ccccc1` (stereo in doubt; 19) [listing 1 of 2 here] gave an IC50 [1] of 4.19 µM, an IC50 [2] of 1.88 µM and an IC50 [3] of 8.24 µM. The IC50 [4] was 2.27 µM.

`CN(C)C1C2CCC(CC2O)C1c1ccccc1` (stereo in doubt; 7) [listing 1 of 2 here] was tested, and the IC50 [1] was 1.51 µM, the IC50 [2] was 8.38 µM and the IC50 [3] was 4.45 µM. The IC50 [4] was 1.77 µM.

`CN(C)C1C2CCC(CC2OC(=O)c2ccccc2)C1c1ccccc1` (stereo in doubt; 18) [listing 1 of 2 here] gave a Ratio [5] of 0.35 and a Ratio [6] of 3.4.

`COC(=O)[C@H](c1ccccc1)[C@H]1CCCCN1` [DEXMETHYLPHENIDATE] was tested, and the IC50 [1] was 0.989 µM and the IC50 [2] was 224 µM.

For `CN(C)C1C2CCC(CC2OC(=O)c2ccccc2)C1c1ccccc1` (stereo in doubt; 19) [listing 2 of 2 here], the Ratio [5] was 0.83 and the Ratio [6] was 1.8.

In the case of `CC(=O)OC1CC2CCC1C(N(C)C)C2c1ccccc1` (stereo in doubt; 17) [listing 1 of 2 here], the IC50 [1] is reported as 46.8 µM, the IC50 [2] is reported as 22.8 µM and the IC50 [3] is reported as 75 µM. The IC50 [4] was 45.6 µM.

With `CC(=O)OC1CC2CCC1C(N(C)C)C2c1ccccc1` (stereo in doubt; 10) [listing 1 of 2 here] the Ratio [5] was 14 and the Ratio [6] was 4.5.

`CN(C)C1C2CCC(CC2=O)C1c1ccccc1` (stereo in doubt; 13) [listing 1 of 2 here] was tested, and the Ratio [5] was 5.9 and the Ratio [6] was 1.

With `CN(C)C1C2CCC(CC2O)C1c1ccccc1` (stereo in doubt; 14) [listing 1 of 2 here] the IC50 [1] was 7.73 µM, the IC50 [2] was 12.3 µM and the IC50 [3] was 10.9 µM. It also gave an IC50 [4] of 7.04 µM.

In the case of `CN(C)CC1C2CCC(CC2)C1c1ccc(Cl)c(Cl)c1` (stereo not drawn), the IC50 [1] is reported as 0.096 µM and the IC50 [2] is reported as 0.261 µM.

In the case of `CC(=O)OC1CC2CCC1C(N(C)C)C2c1ccccc1` (stereo in doubt; 16) [listing 1 of 2 here], the IC50 [1] is reported as 10.4 µM, the IC50 [2] is reported as 4.77 µM and the IC50 [3] is reported as 16.3 µM. It also gave an IC50 [4] of 13.6 µM.

`CN(C)C1C2CCC(CC2OC(=O)c2ccccc2)C1c1ccccc1` (stereo in doubt; 12) [listing 1 of 2 here] was tested, and the Ratio [5] was 41 and the Ratio [6] was 5.4.

`CN(C)C1C2CCC(CC2O)C1c1ccccc1` (stereo in doubt; 14) [listing 2 of 2 here] gave a Ratio [5] of 1.7 and a Ratio [6] of 1.1.

`CC(=O)OC1CC2CCC1C(N(C)C)C2c1ccccc1` (stereo in doubt; 10) [listing 2 of 2 here] gave an IC50 [1] of 55.4 µM, an IC50 [2] of 176 µM and an IC50 [3] of 25.8 µM. The IC50 [4] was 12.2 µM.

`CC(=O)OC1CC2CCC1C(N(C)C)C2c1ccccc1` (stereo in doubt; 17) [listing 2 of 2 here] was tested, and the Ratio [5] was 0.5 and the Ratio [6] was 1.

`CN(C)C1C2CCC(CC2O)C1c1ccccc1` (stereo in doubt; 15) [listing 2 of 2 here] was tested, and the IC50 [1] was 34.4 µM, the IC50 [2] was > 100 µM and the IC50 [3] was 23 µM. For the same molecule, the IC50 [4] was 9.92 µM.

`CN(C)C1C2CCC(CC2O)C1c1ccccc1` (stereo in doubt; 7) [listing 2 of 2 here] gave a Ratio [5] of 4.7 and a Ratio [6] of 0.85.

In the case of `CN(C)C1C2CCC(CC2O)C1c1ccccc1` (stereo in doubt; 8) [listing 2 of 2 here], the Ratio [5] is reported as 11 and the Ratio [6] is reported as 3.5.

`CC(=O)OC1CC2CCC1C(N(C)C)C2c1ccccc1` (stereo in doubt; 9) [listing 1 of 2 here] gave a Ratio [5] of 0.46 and a Ratio [6] of 0.1.

`CN(C)C1C2CCC(CC2=O)C1c1ccccc1` (stereo in doubt; 13) [listing 2 of 2 here] gave an IC50 [1] of 10.6 µM, an IC50 [2] of 61.2 µM and an IC50 [3] of 24.7 µM. For the same molecule, the IC50 [4] was 10.3 µM.

`CN(C)C1C2CCC(CC2OC(=O)c2ccccc2)C1c1ccccc1` (stereo in doubt; 12) [listing 2 of 2 here] showed an IC50 [1] of 1.47 µM, an IC50 [2] of 11.1 µM and an IC50 [3] of 0.687 µM. The IC50 [4] was 0.27 µM.

`CC(=O)OC1CC2CCC1C(N(C)C)C2c1ccccc1` (stereo in doubt; 16) [listing 2 of 2 here] showed a Ratio [5] of 0.35 and a Ratio [6] of 0.76.

`CN(C)C1C2CCC(CC2OC(=O)c2ccccc2)C1c1ccccc1` (stereo in doubt; 11) [listing 2 of 2 here] showed an IC50 [1] of 0.225 µM, an IC50 [2] of 0.053 µM and an IC50 [3] of 0.372 µM. For the same molecule, the IC50 [4] was 0.358 µM.

`CC(=O)OC1CC2CCC1C(N(C)C)C2c1ccccc1` (stereo in doubt; 9) [listing 2 of 2 here] gave an IC50 [1] of 0.535 µM, an IC50 [2] of 2.45 µM and an IC50 [3] of 4.93 µM. The IC50 [4] was 5.33 µM.

With `CN(C)C1C2CCC(CC2OC(=O)c2ccccc2)C1c1ccccc1` (stereo in doubt; 18) [listing 2 of 2 here] the IC50 [1] was 7.38 µM, the IC50 [2] was 0.76 µM and the IC50 [3] was 4.84 µM. The IC50 [4] was 2.2 µM.

With `CN(C)C1C2CCC(CC2=O)C1c1ccccc1` (stereo in doubt; 6) [listing 2 of 2 here] the Ratio [5] was 7.8 and the Ratio [6] was 1.
